Consider 13 compounds from ChEMBL document CHEMBL1131155, “Design of new topoisomerase II inhibitors based upon a quinobenzoxazine self-assembly model” (J Med Chem, 1998).

The term IC50 denotes the concentration that gives 50% inhibition.

A value given as a limit tells only on which side of the number the result lay.

One experiment deals with DNA topoisomerase II (Homo sapiens, UniProt P11388+Q02880). Nature of the experiment: Inhibition of topoisomerase II as conversion of catenated to decatenated KDNA. Type of experiment: protein assay. A digest of the protocol: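 kDNA (0.25 μg) preincubated 10 min with varied compound levels in 50 mM Tris-HCl pH 8, 120 mM KCl, 10 mM MgCl₂, 0.5 mM ATP and DTT. Then 2 units human topo II (170-kDa form) added, 37 °C for 30 min. Stopped with sarkosyl stop buffer. Products resolved on 1% agarose with ethidium bromide and quantified by fluorescence scanning.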

The test system of another experiment is Nucleic Acid. Nature of the experiment: Tested for the DNA unwinding concentration that causes a shift of the topoisomers from the original to the middle position between the relaxed and the supercoiled bands. Type of experiment: functional. A digest of the protocol: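 Supercoiled pHOT1 DNA (0.25 μg) relaxed with 5 units topo I, 37 °C for 30 min. Drug at various concentrations then added and incubated a further 30 min. Stopped with 1% SDS, proteinase K treatment at 56 °C, and chloroform-isoamyl alcohol extraction. Topoisomers run on 1% agarose in TPE with 0.2 μg/mL chloroquine, 10 V for 20 h. Gel post-stained with ethidium and scanned.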

A further experiment concerns NCI-H226. Nature of the experiment: The compound was tested for the concentration to inhibit 50% of H226 non-small cell lung cells. The note with it: Homo sapiens. Format: functional, cell-based. A digest of the protocol:
(§1)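 Exponentially growing cells seeded on day 0. Graded compound concentrations added in duplicate on day 1, then incubated at 37 °C. MTT (1 mg/mL in PBS) given for 4 h at 37 °C and formazan dissolved in 0.4 N HCl/isopropanol. Absorbance read at 570 nm against a 630 nm reference. IC50 derived from the dose-response curve.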

The next experiment has as its system Raji. As to the kind of experiment: The compound was tested for the concentration to inhibit 50% of Raji lymphoma cells. Type of experiment: functional, cell-based. The note with it: Homo sapiens. A digest of the protocol: as §1
A further experiment deals with HT-29. As to the kind of experiment: The compound was tested for the concentration to inhibit 50% of HT-29 colon cells. Format: functional, cell-based. The note with it: Homo sapiens. A digest of the protocol: as §1
A further experiment relates to DU-145. Nature of the experiment: The compound was tested for the concentration to inhibit 50% of DU-145 prostate cells. Format: functional, cell-based. The note with it: Homo sapiens. A digest of the protocol: as §1
A further experiment concerns MDA-MB-231. Nature of the experiment: The compound was tested for the concentration to inhibit 50% of MDA-231 breast cancer cell lines. Format: functional, cell-based. The note with it: Homo sapiens. A digest of the protocol: as §1
For another experiment, the system named is B16. Nature of the experiment: The compound was tested for the concentration to inhibit 50% of B16 murine melanoma cells. Format: functional, cell-based. The note with it: Mus musculus. A digest of the protocol:
as §1

On to `N[C@@H]1CCN(c2c(F)cc3c(=O)c(C(=O)O)cn4c3c2Oc2cc3ccccc3cc2-4)C1`, for which the IC50 against DNA topoisomerase II turned out to be 0.42 µM; with NCI-H226, 0.022 µM; with Raji, 0.032 µM; in the experiment on HT-29, 0.022 µM; in the experiment on DU-145 it was 0.048 µM; in the experiment with MDA-MB-231, 0.021 µM. In the experiment on B16, this compound showed a concentration for half-maximal inhibition (IC50) of 0.14 µM. In addition, in the experiment on Nucleic Acid, the DNA unwinding concentration was 15 µM.

As for `N[C@H]1CCN(c2c(F)cc3c(=O)c(C(=O)O)cn4c3c2Oc2cc3ccccc3cc2-4)C1`, the 50% inhibitory concentration (IC50) at DNA topoisomerase II was found to be 0.44 µM; with NCI-H226, 0.014 µM; with Raji it was 0.029 µM; in the experiment with HT-29 it was 0.023 µM; in the experiment with DU-145 it was 0.03 µM; in the experiment with MDA-MB-231, 0.01 µM. For the same compound, the IC50 in the experiment with B16 is 0.02 µM. Besides, the DNA unwinding concentration in the experiment with Nucleic Acid was found to be 13 µM.

For `NC1CCN(c2c(F)cc3c(=O)c(C(=O)O)cn4c3c2Oc2c-4ccc3ccccc23)C1` (stereo unspecified), the half-maximal inhibitory concentration (IC50) turned out to be 0.55 µM against DNA topoisomerase II; 0.022 µM in the experiment with NCI-H226; 0.018 µM with Raji; 0.03 µM in the experiment on HT-29; 0.017 µM in the experiment on DU-145; 0.027 µM in the experiment with MDA-MB-231. Besides, in the experiment with B16, the IC50 was found to be 0.04 µM.

As to `N[C@@H]1CCN(c2c(F)cc3c(=O)c(C(=O)O)cn4c3c2Oc2c-4ccc3ccccc23)C1`, the concentration for half-maximal inhibition (IC50) against DNA topoisomerase II came to 0.24 µM; in the experiment with NCI-H226, 0.013 µM; in the experiment with Raji it was 0.034 µM; in the experiment on HT-29, 0.026 µM; in the experiment on DU-145, 0.03 µM; in the experiment with MDA-MB-231, 0.005 µM. Also, it took 0.02 µM to reach half-maximal inhibition in the experiment on B16 (IC50). In addition, the DNA unwinding concentration in the experiment with Nucleic Acid stood at 3 µM.

On to `N[C@@H]1CCN(c2c(F)cc3c(=O)c(C(=O)O)cn4c3c2Oc2ccc3ccccc3c2-4)C1`, for which the half-inhibitory concentration (IC50) at DNA topoisomerase II was 1.22 µM; in the experiment with NCI-H226, 2.4 µM; with Raji, 0.16 µM; in the experiment on HT-29, 0.36 µM; with DU-145, 0.36 µM; in the experiment with MDA-MB-231 it was 0.35 µM. The IC50 in the experiment with B16 amounted to 0.68 µM. The DNA unwinding concentration with Nucleic Acid was found to be 35 µM.

Take `O=C(O)c1cn2c3c(c(N4CCNCC4)c(F)cc3c1=O)Oc1cc3ccccc3cc1-2`: the IC50 at DNA topoisomerase II is 0.64 µM; in the experiment on NCI-H226, more than 100 µM; in the experiment with Raji it was 0.0072 µM; in the experiment with HT-29 it was 6.8 µM; with DU-145, 0.075 µM; with MDA-MB-231, more than 1000 µM. Moreover, inhibition with B16 was half-maximal at 0.045 µM (IC50). In the experiment with Nucleic Acid, the DNA unwinding concentration was more than 100 µM.

`NC1CCN(c2c(F)cc3c(=O)c(C(=O)O)cn4c3c2Oc2cc3ccccc3cc2-4)C1` (stereo unspecified): the 50% inhibitory concentration (IC50) at DNA topoisomerase II was determined as 0.77 µM; with NCI-H226, 0.004 µM; with Raji, 0.038 µM; in the experiment with HT-29 it was 0.028 µM; with DU-145, 0.025 µM; in the experiment with MDA-MB-231 it was 0.023 µM. For the same compound, in the experiment on B16, the IC50 came out at 0.1 µM.

Regarding `N[C@H]1CCN(c2c(F)cc3c(=O)c(C(=O)O)cn4c3c2Oc2ccccc2-4)C1`, the half-maximal inhibitory concentration (IC50) against DNA topoisomerase II stood at 0.51 µM; with NCI-H226, 0.09 µM; in the experiment with Raji, 0.05 µM; in the experiment with HT-29, 0.16 µM; in the experiment on DU-145, 0.16 µM; in the experiment with MDA-MB-231 it was 0.16 µM. In the experiment with B16, the concentration for half-maximal inhibition (IC50) turned out to be 0.17 µM. Besides, the DNA unwinding concentration in the experiment on Nucleic Acid was 50 µM.

Regarding `NC1CCN(c2c(F)cc3c(=O)c(C(=O)O)cn4c3c2Oc2ccc3ccccc3c2-4)C1` (stereo unspecified), the IC50 is 0.77 µM on DNA topoisomerase II; 0.14 µM in the experiment on NCI-H226; 0.086 µM in the experiment on Raji; 0.18 µM with HT-29; 0.2 µM in the experiment on DU-145; 0.15 µM in the experiment on MDA-MB-231. For the same compound, in the experiment on B16, half-maximal inhibition (IC50) required 0.44 µM.

With `O=C(O)c1cn2c3c(c(N4CCNCC4)c(F)cc3c1=O)Oc1ccc3ccccc3c1-2`, the IC50 turned out to be 9.6 µM against DNA topoisomerase II; 2.1 µM in the experiment on NCI-H226; 0.8 µM with Raji; 2 µM in the experiment with HT-29; 0.84 µM in the experiment on DU-145; 2.2 µM in the experiment with MDA-MB-231. Further, 2.1 µM corresponded to half-maximal inhibition with B16 (IC50). In addition, the DNA unwinding concentration in the experiment on Nucleic Acid is more than 100 µM.

For the compound `N[C@H]1CCN(c2c(F)cc3c(=O)c(C(=O)O)cn4c3c2Oc2ccc3ccccc3c2-4)C1`, the concentration for half-maximal inhibition (IC50) on DNA topoisomerase II amounted to 0.72 µM; in the experiment with NCI-H226 it was 0.13 µM; with Raji it was 0.082 µM; in the experiment with HT-29 it was 0.27 µM; with DU-145, 0.14 µM; with MDA-MB-231 it was 0.19 µM. The IC50 with B16 is 0.13 µM. Moreover, the DNA unwinding concentration in the experiment with Nucleic Acid is 19 µM.

With `O=C(O)c1cn2c3c(c(N4CCNCC4)c(F)cc3c1=O)Oc1c-2ccc2ccccc12`, the IC50 at DNA topoisomerase II was 1.84 µM; with NCI-H226, 0.2 µM; with Raji, 0.21 µM; in the experiment on HT-29, 0.36 µM; in the experiment with DU-145, 0.14 µM; with MDA-MB-231, 0.38 µM. In the experiment on B16, this compound returned a half-inhibitory concentration (IC50) of 0.65 µM. The DNA unwinding concentration in the experiment on Nucleic Acid was more than 100 µM.

As for `N[C@H]1CCN(c2c(F)cc3c(=O)c(C(=O)O)cn4c3c2Oc2c-4ccc3ccccc23)C1`, the IC50 on DNA topoisomerase II was found to be 0.49 µM; with NCI-H226 it was 0.027 µM; in the experiment with Raji, 0.02 µM; in the experiment with HT-29, 0.051 µM; in the experiment on DU-145, 0.064 µM; with MDA-MB-231, 0.084 µM. This compound gave an IC50 with B16 of 0.18 µM. Further, the DNA unwinding concentration in the experiment with Nucleic Acid was 10 µM.
